From ChEMBL document CHEMBL1155265, “Design, synthesis and in vitro antibacterial/antifungal evaluation of novel 1-ethyl-6-fluoro-1,4-dihydro-4-oxo-7(1-piperazinyl)quinoline-3-carboxylic acid derivatives” (2009)

How the values were obtained:
Type in all cases: functional
Xanthomonas oryzae = experiment: Antibacterial activity against Xanthomonas oryzae at 50 mg/L after 24 hrs by agar well diffusion method; details: read-out: DIZ
Xanthomonas axonopodis = experiment: Antibacterial activity against Xanthomonas axonopodis at 50 mg/L after 24 hrs by agar well diffusion method; details: read-out: DIZ
Procedure, shortened: (§1)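 Bacteria plated as 0.8 mL of 24-h-old inoculum mixed into 60 mL sterile molten agar cooled to 45 °C, poured into three dishes. Wells bored with centres at least 24 mm apart. Test sample at 50 mg/L in DMSO added to wells. DMSO served as negative control and agricultural streptomycin sulfate as positive control. Read-out was inhibition zone diameter (mm).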

Erwinia = experiment: Antibacterial activity against Erwinia aroideae at 50 mg/L after 24 hrs by agar well diffusion method; details: read-out: DIZ; procedure, shortened: as §1
Bacillus subtilis = experiment: Antibacterial activity against Bacillus subtilis at 50 mg/L after 24 hrs by agar well diffusion method; details: read-out: DIZ; procedure, shortened: as §1
Ralstonia solanacearum = experiment: Antibacterial activity against Ralstonia solanacearum at 50 mg/L after 24 hrs by agar well diffusion method; details: read-out: DIZ
Rhizoctonia solani = experiment: Antifungal activity against Rhizoctonia solani at 200 mg/L by plate growth rate method; details: read-out: GI
Procedure, shortened: (§2)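 Compound dissolved in DMSO and mixed into molten PDA at 45 °C at 200 mg/L, then plates allowed to set. A 5 mm mycelial agar disc was placed at the centre. Plates were incubated at 28 °C in the dark until the untreated control covered the plate. Colony diameters were measured and growth inhibition calculated by Abbott's formula. Each compound was tested three times.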

Fusarium graminearum = experiment: Antifungal activity against Gibberella zeae at 200 mg/L by plate growth rate method; details: read-out: GI
Procedure, shortened: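 Plate growth rate method: compound dissolved in DMSO, mixed into sterile PDA at 45 °C to 200 mg/L, plates poured. A 5 mm mycelium agar disc placed centrally; incubated at 28 °C in the dark until the untreated control covered the plate. Colony diameters measured; growth inhibition computed by Abbott's formula. Each compound tested three times.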

Cytospora mali = experiment: Antifungal activity against Valsa mali at 200 mg/L by plate growth rate method; details: read-out: GI; procedure, shortened: as §2

CCn1cc(C(=O)O)c(=O)c2cc(F)c(N3CCN(C(=O)COc4ccccc4)CC3)cc21
zone of inhibition at 50 µg/mL (Xanthomonas oryzae): 15.3 mm
zone of inhibition at 50 µg/mL (Xanthomonas axonopodis): 15 mm
zone of inhibition at 50 µg/mL (Erwinia): 13.8 mm
zone of inhibition at 50 µg/mL (Bacillus subtilis): 17.3 mm
zone of inhibition at 50 µg/mL (Ralstonia solanacearum): 4.89 mm
inhibition of growth at 200 µg/mL (Rhizoctonia solani): 30%
inhibition of growth at 200 µg/mL (Fusarium graminearum): 17%
inhibition of growth at 200 µg/mL (Cytospora mali): 8%

CCn1cc(C(=O)O)c(=O)c2cc(F)c(N3CCN(C(=O)Cc4cccc5ccccc45)CC3)cc21
zone of inhibition at 50 µg/mL (Xanthomonas oryzae): 9.35 mm
zone of inhibition at 50 µg/mL (Xanthomonas axonopodis): 9.99 mm
zone of inhibition at 50 µg/mL (Erwinia): 10.4 mm
zone of inhibition at 50 µg/mL (Bacillus subtilis): 13.2 mm
zone of inhibition at 50 µg/mL (Ralstonia solanacearum): 0 mm
inhibition of growth at 200 µg/mL (Rhizoctonia solani): 5%
inhibition of growth at 200 µg/mL (Fusarium graminearum): 12%
inhibition of growth at 200 µg/mL (Cytospora mali): 0%

CCn1cc(C(=O)O)c(=O)c2cc(F)c(N3CCN(C(=O)/C=C/c4ccccc4)CC3)cc21
zone of inhibition at 50 µg/mL (Xanthomonas oryzae): 11.7 mm
zone of inhibition at 50 µg/mL (Xanthomonas axonopodis): 12.1 mm
zone of inhibition at 50 µg/mL (Erwinia): 10.8 mm
zone of inhibition at 50 µg/mL (Bacillus subtilis): 15.2 mm
zone of inhibition at 50 µg/mL (Ralstonia solanacearum): 4.64 mm
inhibition of growth at 200 µg/mL (Rhizoctonia solani): 29%
inhibition of growth at 200 µg/mL (Fusarium graminearum): 5%
inhibition of growth at 200 µg/mL (Cytospora mali): 9%

CCn1cc(C(=O)O)c(=O)c2cc(F)c(N3CCN(C(=O)c4ccco4)CC3)cc21
zone of inhibition at 50 µg/mL (Xanthomonas oryzae): 22.9 mm
zone of inhibition at 50 µg/mL (Xanthomonas axonopodis): 15.5 mm
zone of inhibition at 50 µg/mL (Erwinia): 13.8 mm
zone of inhibition at 50 µg/mL (Bacillus subtilis): 22.5 mm
zone of inhibition at 50 µg/mL (Ralstonia solanacearum): 9.81 mm
inhibition of growth at 200 µg/mL (Rhizoctonia solani): 14%
inhibition of growth at 200 µg/mL (Fusarium graminearum): 7%
inhibition of growth at 200 µg/mL (Cytospora mali): 8%

CCn1cc(C(=O)O)c(=O)c2cc(F)c(N3CCN(C(=O)COc4ccc(Br)cc4)CC3)cc21
zone of inhibition at 50 µg/mL (Xanthomonas oryzae): 8.02 mm
zone of inhibition at 50 µg/mL (Xanthomonas axonopodis): 10.7 mm
zone of inhibition at 50 µg/mL (Erwinia): 8.94 mm
zone of inhibition at 50 µg/mL (Bacillus subtilis): 12.7 mm
zone of inhibition at 50 µg/mL (Ralstonia solanacearum): 7.47 mm
inhibition of growth at 200 µg/mL (Rhizoctonia solani): 49%
inhibition of growth at 200 µg/mL (Fusarium graminearum): 6%
inhibition of growth at 200 µg/mL (Cytospora mali): 9%

CCn1cc(C(=O)O)c(=O)c2cc(F)c(N3CCN(C(=O)c4ccccc4O)CC3)cc21
zone of inhibition at 50 µg/mL (Xanthomonas oryzae): 16.7 mm
zone of inhibition at 50 µg/mL (Xanthomonas axonopodis): 14.4 mm
zone of inhibition at 50 µg/mL (Erwinia): 16.5 mm
zone of inhibition at 50 µg/mL (Bacillus subtilis): 22.7 mm
zone of inhibition at 50 µg/mL (Ralstonia solanacearum): 2.06 mm
inhibition of growth at 200 µg/mL (Rhizoctonia solani): 0%
inhibition of growth at 200 µg/mL (Fusarium graminearum): 15%
inhibition of growth at 200 µg/mL (Cytospora mali): 17%

CCn1cc(C(=O)O)c(=O)c2cc(F)c(N3CCN(C(=O)c4ccccc4)CC3)cc21
zone of inhibition at 50 µg/mL (Xanthomonas oryzae): 22.7 mm
zone of inhibition at 50 µg/mL (Xanthomonas axonopodis): 15.8 mm
zone of inhibition at 50 µg/mL (Erwinia): 17.9 mm
zone of inhibition at 50 µg/mL (Bacillus subtilis): 20.7 mm
zone of inhibition at 50 µg/mL (Ralstonia solanacearum): 5.92 mm
inhibition of growth at 200 µg/mL (Rhizoctonia solani): 25%
inhibition of growth at 200 µg/mL (Fusarium graminearum): 23%
inhibition of growth at 200 µg/mL (Cytospora mali): 42%

CCn1cc(C(=O)O)c(=O)c2cc(F)c(N3CCN(C(=O)c4cccnc4)CC3)cc21
zone of inhibition at 50 µg/mL (Xanthomonas oryzae): 7.94 mm
zone of inhibition at 50 µg/mL (Xanthomonas axonopodis): 6.58 mm
zone of inhibition at 50 µg/mL (Erwinia): 9.19 mm
zone of inhibition at 50 µg/mL (Bacillus subtilis): 8.74 mm
zone of inhibition at 50 µg/mL (Ralstonia solanacearum): 1.06 mm
inhibition of growth at 200 µg/mL (Rhizoctonia solani): 12%
inhibition of growth at 200 µg/mL (Fusarium graminearum): 11%
inhibition of growth at 200 µg/mL (Cytospora mali): 17%

CCn1cc(C(=O)O)c(=O)c2cc(F)c(N3CCN(C(=O)COc4ccccc4C)CC3)cc21
zone of inhibition at 50 µg/mL (Xanthomonas oryzae): 14.2 mm
zone of inhibition at 50 µg/mL (Xanthomonas axonopodis): 10.7 mm
zone of inhibition at 50 µg/mL (Erwinia): 13.4 mm
zone of inhibition at 50 µg/mL (Bacillus subtilis): 15.3 mm
zone of inhibition at 50 µg/mL (Ralstonia solanacearum): 6.22 mm
inhibition of growth at 200 µg/mL (Rhizoctonia solani): 34%
inhibition of growth at 200 µg/mL (Fusarium graminearum): 20%
inhibition of growth at 200 µg/mL (Cytospora mali): 19%

CCn1cc(C(=O)O)c(=O)c2cc(F)c(N3CCN(C(=O)c4ccccc4Br)CC3)cc21
zone of inhibition at 50 µg/mL (Xanthomonas oryzae): 16.5 mm
zone of inhibition at 50 µg/mL (Xanthomonas axonopodis): 14.6 mm
zone of inhibition at 50 µg/mL (Erwinia): 16.2 mm
zone of inhibition at 50 µg/mL (Bacillus subtilis): 20.1 mm
zone of inhibition at 50 µg/mL (Ralstonia solanacearum): 8.14 mm
inhibition of growth at 200 µg/mL (Rhizoctonia solani): 15%
inhibition of growth at 200 µg/mL (Fusarium graminearum): 34%
inhibition of growth at 200 µg/mL (Cytospora mali): 44%

CCn1cc(C(=O)O)c(=O)c2cc(F)c(N3CCN(C(=O)c4ccc(Cl)cc4)CC3)cc21
zone of inhibition at 50 µg/mL (Xanthomonas oryzae): 17.7 mm
zone of inhibition at 50 µg/mL (Xanthomonas axonopodis): 12.9 mm
zone of inhibition at 50 µg/mL (Erwinia): 16.6 mm
zone of inhibition at 50 µg/mL (Bacillus subtilis): 18.5 mm
zone of inhibition at 50 µg/mL (Ralstonia solanacearum): 1.47 mm
inhibition of growth at 200 µg/mL (Rhizoctonia solani): 21%
inhibition of growth at 200 µg/mL (Fusarium graminearum): 27%
inhibition of growth at 200 µg/mL (Cytospora mali): 16%
